RBBP9 inh = blocks human serine hydrolase RBBP9; AID 1515; 220,000 tested, 0.2% active; recombinant RBBP9, FP-Rh probe fluorescence polarization; O75884; inhibition, % at 7.94 µM;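 active means inhibition above the campaign mean of all tested compounds plus 3 SD, cut at about 14% in these data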
Target sequence (O75884 whole entry, looked up): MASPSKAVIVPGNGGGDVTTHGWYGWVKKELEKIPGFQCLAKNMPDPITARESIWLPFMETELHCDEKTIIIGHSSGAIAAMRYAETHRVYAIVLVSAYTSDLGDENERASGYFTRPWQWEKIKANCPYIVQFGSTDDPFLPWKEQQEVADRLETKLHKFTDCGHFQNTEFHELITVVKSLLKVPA
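Assay system: recombinant human RBBP9; Reagent: Serine-hydrolase probe FP-Rh, 375 nM pre-mixing; Doses: 7.94 µM single dose, 0.794% DMSO; Incubation: 30 min then 45 min, 25 °C; Detection: fluorescence polarization (mP), excitation 525 nm, emission 598 nm; Evaluation: percent inhibition from mP, scaled between DMSO and no-protein wells.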
pPAFAH FP inh = pPAFAH (human) enzyme inhibition; Q13093; recombinant pPAFAH, FP-rhodamine probe fluorescence polarization; inhibition, % at 3.39 µM; 330,000 tested, 1.5% active;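 active means inhibition above the mean inhibition across the screen plus 3 SD, cut at about 25% in these data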;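 further: inhibitors block binding of the rhodamine activity-based probe so polarization drops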
Target sequence (Q13093 whole entry, looked up): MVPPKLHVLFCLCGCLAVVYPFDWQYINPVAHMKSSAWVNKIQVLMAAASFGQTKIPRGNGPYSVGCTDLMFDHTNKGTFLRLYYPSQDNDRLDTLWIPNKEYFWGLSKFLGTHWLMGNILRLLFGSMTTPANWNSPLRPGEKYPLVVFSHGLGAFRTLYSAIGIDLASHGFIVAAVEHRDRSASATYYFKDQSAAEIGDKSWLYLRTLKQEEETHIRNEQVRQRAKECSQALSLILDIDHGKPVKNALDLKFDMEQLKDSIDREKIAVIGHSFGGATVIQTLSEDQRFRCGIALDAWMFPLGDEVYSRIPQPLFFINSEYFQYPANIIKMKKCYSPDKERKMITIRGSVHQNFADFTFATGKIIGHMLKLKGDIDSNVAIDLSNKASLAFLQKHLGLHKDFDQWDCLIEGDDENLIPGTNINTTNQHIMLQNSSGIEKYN
PAFAH2 inh = inhibitors of human PAFAH2; Q99487; recombinant PAFAH2, FP-rhodamine activity probe, fluorescence polarization; inhibition, % at 3.39 µM; 340,000 tested, 0.99% active; AID 492956;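 active means inhibition above the mean over all tested compounds plus 3 SD, cut at about 30% in these data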;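 further: inhibitors block probe labeling of enzyme so polarization drops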
PAFAH1B3 FP inh = inhibitors of human PAFAH1B3 | recombinant PAFAH1B3, FP-rhodamine probe, fluorescence polarization | Q15102 | inhibition, % at 3.39 µM | 340,000 tested, 0.28% active | AID 492972;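 active means inhibition above the screen-wide average of all tested compounds plus 3 SD, cut at about 25% in these data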
PAFAH1B2 FP inh = blocks human PAF acetylhydrolase 1b catalytic subunit 2; recombinant PAFAH1B2, FP-rhodamine activity probe, fluorescence polarization; inhibition, % at 3.39 µM; 340,000 tested, 1.2% active; AID 492953;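 active means inhibition above the mean of all tested compounds plus 3 SD, cut at about 24% in these data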
pPAFAH FP conf = confirmation of human plasma PAF acetylhydrolase (pPAFAH) inhibitors | shares compounds with pPAFAH FP inh | recombinant pPAFAH, FP-Rh probe fluorescence polarization | inhibition, % at 3.39 µM | 2,300 tested, 72% active | AID 463230;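 active means mean inhibition of the triplicate above the hit cutoff set for the earlier primary screen, cut at about 25% in these data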
Hits are given with their value; - = inactive; . = no result shown. Rows were chosen to be rich in hits. Some 2.7% of all compounds tested hit in one or more screens of this group.

SMILES	RBBP9 inh	pPAFAH FP inh	PAFAH2 inh	PAFAH1B3 FP inh	PAFAH1B2 FP inh	pPAFAH FP conf
COc1ccccc1/C=C1\SC(=S)N(CCC(=O)Nc2ccc(C(=O)O)c(O)c2)C1=O	.	-	-	-	-	.
CC(=O)N1CCN(Cc2nc3cc(NC(=O)c4ccc(F)cc4)ccc3n2C)CC1	-	-	-	-	-	.
O=C(Nc1ccc(Br)cc1)c1cccc(S(=O)(=O)Nc2ccccn2)c1	.	-	-	-	-	.
O=C1CCC(C(=O)OCc2nnc(-c3ccccc3)o2)=NN1	.	-	-	-	-	.
Brc1ccccc1Cn1c(-c2cscn2)nc2ccccc21	-	-	-	-	-	.
O=C(Nc1ccnn1C1CCN(CC(O)CO)CC1)C1CCCC1 (stereo not given)	.	.	-	-	-	.
CCC1CCCCN1C(=O)COC(=O)c1cc(C)nc2ccccc12 (stereo not given)	.	-	-	-	-	.
O=C(N/N=C/c1ccncc1)c1ccc2c(c1)OCO2	-	41.5	-	-	-	-
O=C(/C=C/c1cc[n+](CC(=O)c2ccc3cccc4c3c2CC4)cc1)c1ccc2cccc3c2c1CC3	-	71.2	-	-	-	86.3
CCCn1c(N)c(C(=O)CSc2ncn[nH]2)c(=O)n(C)c1=O	.	-	-	-	-	.
Cc1c(Cl)cccc1NS(=O)(=O)c1ccc2c(c1)C1C=CCC1C(c1ccc(C(=O)O)cc1)N2 (stereo not given)	-	92	60	37	30	88
COc1cc(/C=N/N=C2/NC(=O)C(CC(=O)O)S2)ccc1OCc1ccc(Cl)cc1 (stereo not given)	-	-	-	-	-	.
CN1/C(=C\C=C2/C(=O)Oc3ccccc3C2=O)C(C)(C)c2ccccc21	-	35	.	.	.	-
O=S(=O)(c1ccc2oc(=S)[nH]c2c1)N1CCCCC1	-	-	-	-	-	.
COc1cc(Cl)ccc1NC(=O)COc1ccccc1C(=O)NN	-	-	-	-	-	.
Cc1cc(SCC(=O)c2ccc(O)c(O)c2)nc2ccccc12	-	42	31	-	-	94
O=C(CSc1nc2cc([N+](=O)[O-])ccc2n1-c1ccccc1)NCc1ccc2c(c1)OCO2	-	44	-	-	-	37
COC(=O)/C(=C/Nc1ccccc1)[N+](=O)[O-]	-	-	-	-	-	.
O=C(CCN1C(=O)/C(=C\c2ccco2)SC1=S)Nc1ccc(C(=O)O)c(O)c1	.	49	-	-	-	-
COC(=O)c1c(NC(=O)/C=C/C(=O)O)sc(C)c1-c1ccc(C)c(C)c1	-	43.7	-	-	-	28.0
Cc1cc(C(=O)N/N=C/c2ccc([N+](=O)[O-])o2)c(C)o1	-	42	-	-	-	-
COc1ccccc1Nc1nc(-c2sc(NC(=O)c3ccccc3)nc2C)cs1	-	-	-	-	-	.
Cc1c(N/C(=N/S(=O)(=O)c2ccc(Cl)cc2)c2ccccc2)c(=O)n(-c2ccccc2)n1C	-	82	.	.	.	-
O=C(COC(=O)c1ccccc1)Nc1ncc([N+](=O)[O-])s1	.	56	57	26	-	38
C/C(=N/NC(=O)CSc1nc2ccccc2s1)c1ccncc1	-	-	-	-	-	.
SMILES	RBBP9 inh	pPAFAH FP inh	PAFAH2 inh	PAFAH1B3 FP inh	PAFAH1B2 FP inh	pPAFAH FP conf
O=C(CCN1C(=O)/C(=C/c2ccco2)SC1=S)Nc1ccc(C(=O)O)c(O)c1	.	40	-	-	-	-
O=C(Oc1nsnc1N1CCCCC1)N1CCOCC1	-	79	-	-	-	73
Cc1ccc(NC2=C/C(=N/S(=O)(=O)c3cccs3)c3ccccc3C2=O)cc1	-	53	-	45	-	65
O=S(=O)(c1ccccc1)N1CCN(C(=S)Nc2ccccc2Cl)CC1	.	-	-	-	-	.
C#CCNc1cc(C)nc2ncnn12	-	51	-	-	-	-
O=C(NCc1ccc(OC(F)(F)F)cc1)C1CC(c2c(Cl)cccc2Cl)=NO1 (stereo not given)	-	37.5	-	-	-	-
Cc1ccnc(NC(=O)CCC(=O)N(CC(=O)NC(C)(C)C)Cc2ccc3c(c2)OCO3)c1	.	-	-	-	-	.
N#CC1=C(N)n2c(s/c(=C\c3ccco3)c2=O)=C(C#N)C1c1ccco1 (stereo not given)	-	53	-	-	-	-
Oc1ccc(/C=N/Nc2ccnc3cc(Cl)ccc23)c(O)c1O	.	44	35	48	37	57
CC(CCC(C)C(C)(C)C)[C@@H]1CC[C@H]2C3C[C@H](OS(O)(=S)=S)[C@H]4C[C@H](OS(O)(=S)=S)[C@@H](OS(O)(=S)=S)C[C@]4(C)[C@H]3CC[C@]12C (stereo not given in full) (tested in a mixture with another compound)	.	36	-	-	-	-
O=C(COC(=O)c1cccc(F)c1)Nc1ccc(Cl)cn1	.	-	-	-	-	.
COc1cc(OC)cc(-c2c(-c3cccs3)c3cc(-c4ccc(OCc5ccccc5)cc4)ccc3n2C)c1	.	45	-	-	-	-
Cc1cccc(N2CCN(C(=O)CCCSc3nc4ccccc4[nH]3)CC2)c1C	-	-	-	-	-	.
O=C(O)C1CSC(c2ccncc2)N1 (stereo not given)	-	-	-	-	-	.
CC1(C)Cc2c(sc3c4nnnn4c4nnnn4c23)CO1	-	.	.	.	.	.
OCCOCCNc1ncnc2c1c(-c1ccccc1)cn2-c1ccccc1	.	35	-	-	-	-
COc1cc(CCc2ccccc2)c(C(=O)O)c(O)c1C/C=C(/C)CCC=C(C)C	.	72	-	-	-	59
COc1cc(N(C)C)ccc1C=c1c2ccccc2n2c1cc(-c1ccccc1)[n+]2C	.	.	-	-	-	.
O=c1[nH][nH]c(=O)c2c(NS(=O)(=O)c3ccccc3)cccc12	-	-	-	-	-	.
C=CCOc1ccc(C(c2c(C(=O)O)[nH]c3ccccc23)c2c(C(=O)O)[nH]c3ccccc23)cc1	.	44	55	-	66	30
CC(C)(C)c1ccc(OCc2ccc(C(=O)N/N=C/c3ccc(O)c(O)c3)cc2)cc1	-	43	-	-	-	74
Cc1ccc(C)c(NS(=O)(=O)c2ccc3[nH]c(=O)oc3c2)c1	-	42	-	-	-	-
CCOC(=O)c1c(C)[nH]c(C)c1S(=O)(=O)N(C)CC(=O)Nc1ccccc1	.	38	-	-	-	-
COc1ccc(-c2ccc3c(c2)C2CC3CCN2C(=O)C2CCCCC2)cc1 (stereo not given)	.	.	-	-	-	.
COc1cc(C(=O)N2CCc3ccccc32)c([N+](=O)[O-])cc1OC	.	-	-	-	-	.
Cn1c2ccccc2c(=O)c2cc(NCCCN3CCOCC3)ccc21	.	-	-	-	-	.
Cc1cc(/C=C(\C#N)C(=O)OCC(=O)NC(=O)NC(C)(C)C)c(C)n1CCC(C)C	-	-	-	-	-	.
Cc1ccc(NS(=O)(=O)c2ccc3[nH]c(=O)oc3c2)cc1Cl	.	48	-	-	-	58
OCC(O)/C=N/Nc1nc(Nc2ccccc2)nc(Nc2ccccc2)n1 (stereo not given)	.	39	-	-	-	-
COc1ccccc1-n1c(SCC(=O)Nc2ccccc2C)nc(O)cc1=O	-	81.1	-	-	-	-

Source: PubChem
